Reference: ChEMBL document CHEMBL4732095, “Novel naphthylamide derivatives as dual-target antifungal inhibitors: Design, synthesis and biological evaluation” (Eur J Med Chem, 2021)
Activity calls are given as the source filed them. The calls are words filed in the database; no cut-off is given here.

How the values were obtained:
[1] = Renal toxicity in mouse infected with Candida albicans SC5314 assessed as effect on blood urea nitrogen level administered via abdomen for 7 days (reference value: 6.8 +/-0.4 mmol/L); conditions: in vivo, ip, 168 h, time 7 day
[2] = system: Candida albicans SC5314; assay: Inhibition of SE/CYP51 in Candida albicans ATCC SC5314 assessed as unknown sterol level at 0.5 ug/ml incubated for 48 hrs by LC/MS analysis (reference value: 3.5 %); design: scale not given: the % may be the effect or the level left; conditions: dose 0.5 µg/ml
Summary of the method: (§1)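 C. albicans SC5314 cells exposed to compound at 0.125, 0.5 or 4 μg/mL for 48 h, alongside untreated, fluconazole and naftifine controls. Sterols (ergosterol, squalene, lanosterol, eburicol, unknown) analysed by LC-MS. Each component expressed as percentage of total sterols from peak area ratios.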

[3] = Toxicity in mouse infected with Candida albicans SC5314 assessed as change in kidney morphology administered via abdomen for 7 days by H and E staining based histological analysis; conditions: in vivo, ip, 168 h, time 7 day
Summary of the method: (§2)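 Mice infected with C. albicans SC5314 by subcutaneous abdominal injection, then randomized into saline, and two compound-treated groups. Treatment given by abdominal injection for 7 days, with body weight monitored. Heart, liver, spleen, lung, kidney and infected abdominal tissue harvested for H&E histology.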

[4] = Toxicity in mouse infected with Candida albicans SC5314 assessed as change in liver morphology administered via abdomen for 7 days by H and E staining based histological analysis; conditions: in vivo, ip, 168 h, time 7 day; summary of the method: as §2
[5] = Hepatotoxicity in mouse infected with Candida albicans SC5314 assessed as effect on alanine aminotransferase level in plasma administered via abdomen for 7 days (reference value: 105 +/- 8.3 IU/L); assay type: toxicity; conditions: ip, 168 h, time 7 day
[6] = system: Nakaseomyces glabratus; assay: Antifungal activity against Candida glabrata ATCC 0001 assessed as inhibition of microbial growth by NCCLS protocol based method; assay type: functional
Summary of the method: (§3)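 Broth MIC50 determined following NCCLS guidelines in Sabouraud medium, with fungal suspension in 24-well format. Compound tested at 0.0625, 0.125, 0.5, 1, 2, 4, 8 and 16 μg/mL. Plates cultured statically at 35 °C. MIC50 is the lowest concentration giving 50% growth inhibition. Naftifine and fluconazole served as positive controls.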

[7] = system: Candida albicans SC5314; assay: Inhibition of SE/CYP51 in Candida albicans ATCC SC5314 assessed as ergosterol level at 4 ug/ml incubated for 48 hrs by LC/MS analysis (reference value: 95.1 %); design: scale not given: the % may be the effect or the level left; conditions: dose 4.0 µg/ml; summary of the method: as §1
[8] = system: Candida albicans; assay: Antifungal activity against fluconazole-resistant Candida albicans 901 assessed as inhibition of microbial growth by NCCLS protocol based method; assay type: functional
[9] = system: Candida albicans SC5314; assay: Inhibition of SE/CYP51 in Candida albicans ATCC SC5314 assessed as lanosterol level at 0.125 ug/ml incubated for 48 hrs by LC/MS analysis; design: scale not given: the % may be the effect or the level left; conditions: dose 0.125 µg/ml
Summary of the method: (§4)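 C. albicans ATCC SC5314 cells exposed to drug at 0.125, 0.5 or 4 μg/mL for 48 h, alongside an untreated control. Sterols were extracted and analysed by LC-MS. Ergosterol, squalene, lanosterol, eburicol and unknown sterols are each given as % of total sterols, calculated from the peak area ratio of each component.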

[10] = Stability in human plasma assessed as compound remaining incubated for 120 mins; assay type: ADME, cell-free; conditions: read-out: Stabilty
Summary of the method: (§5)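 Compound incubated in human plasma. Percent remaining measured at 60 and 120 min.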

[11] = Hepatotoxicity in mouse infected with Candida albicans SC5314 assessed as effect on aspartate aminotransferase level in plasma administered via abdomen for 7 days (reference value: 104.7 +/- 5.2 IU/L); assay type: toxicity; conditions: ip, 168 h, time 7 day
[12] = system: Candida albicans SC5314; assay: Inhibition of SE/CYP51 in Candida albicans ATCC SC5314 assessed as ergosterol level at […] ug/ml incubated for 48 hrs by LC/MS analysis (reference value: 95.1 %); design: scale not given: the % may be the effect or the level left; conditions: dose 0.125 µg/ml
[13] = system: Candida albicans; assay: Antifungal activity against Candida albicans ATCC SC5314 assessed as reduction in cell division at 10 nM/mL by polarizing microscopy; assay type: functional, organism-based; conditions: dose 10.0 nmol/ml
Summary of the method: (§6)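 C. albicans ATCC SC5314 observed by polarizing microscopy over treatment time. Untreated, fluconazole- and naftifine-treated control groups were included. Cell density, dividing cells and cell fracture were assessed, with cell counts taken per field.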

[14] = system: Candida albicans; assay: Antifungal activity against fluconazole-resistant Candida albicans CaR assessed as inhibition of microbial growth by NCCLS protocol based method; assay type: functional
[15] = Toxicity in mouse infected with Candida albicans SC5314 assessed as change in spleen morphology administered via abdomen for 7 days by H and E staining based histological analysis; conditions: in vivo, ip, 168 h, time 7 day; summary of the method: as §2
[16] = system: Candida albicans SC5314; assay: Inhibition of SE/CYP51 in Candida albicans ATCC SC5314 assessed as squalene level at 4 ug/ml incubated for 48 hrs by LC/MS analysis; design: scale not given: the % may be the effect or the level left; conditions: dose 4.0 µg/ml; summary of the method: as §1
[17] = system: Candida albicans SC5314; assay: Inhibition of SE/CYP51 in Candida albicans ATCC SC5314 assessed as unknown sterol level at 4 ug/ml incubated for 48 hrs by LC/MS analysis (reference value: 3.5 %); design: scale not given: the % may be the effect or the level left; conditions: dose 4.0 µg/ml; summary of the method: as §1
[18] = system: Candida albicans SC5314; assay: Inhibition of SE/CYP51 in Candida albicans ATCC SC5314 assessed as eburicol level at 4 ug/ml incubated for 48 hrs by LC/MS analysis (reference value: 1.4 %); design: scale not given: the % may be the effect or the level left; conditions: dose 4.0 µg/ml; summary of the method: as §1
[19] = system: Candida albicans; assay: Antifungal activity against Candida albicans ATCC 10231 assessed as inhibition of microbial growth by NCCLS protocol based method; assay type: functional; summary of the method: as §3
[20] = system: Aspergillus fumigatus; assay: Antifungal activity against Aspergillus fumigatus KM8001 assessed as inhibition of microbial growth by NCCLS protocol based method; assay type: functional; summary of the method: as §3
[21] = system: Candida albicans; assay: In vivo antifungal activity against Candida albicans infected in mouse assessed as disappearance of cell nuclear aggregation injected via abdomen for 7 days by H and E staining based histological analysis; assay type: functional, organism-based; conditions: SC5314, time 7.0 day; summary of the method: as §2
[22] = system: Candida albicans; assay: Antifungal activity against Candida albicans ATCC SC5314 assessed as reduction in size of fungal cells (reference value: 8.29 micrometer); assay type: functional
[23] = system: Candida albicans SC5314; assay: Inhibition of SE/CYP51 in Candida albicans ATCC SC5314 assessed as unknown sterol level at […] ug/ml incubated for 48 hrs by LC/MS analysis (reference value: 3.5 %); design: scale not given: the % may be the effect or the level left; conditions: dose 0.125 µg/ml
[24] = system: Candida albicans SC5314; assay: Inhibition of SE/CYP51 in Candida albicans ATCC SC5314 assessed as ergosterol level at 0.5 ug/ml incubated for 48 hrs by LC/MS analysis (reference value: 95.1 %); design: scale not given: the % may be the effect or the level left; conditions: dose 0.5 µg/ml; summary of the method: as §1
[25] = system: Candida albicans SC5314; assay: Inhibition of SE/CYP51 in Candida albicans ATCC SC5314 assessed as eburicol level at 0.5 ug/ml incubated for 48 hrs by LC/MS analysis (reference value: 1.4 %); design: scale not given: the % may be the effect or the level left; conditions: dose 0.5 µg/ml; summary of the method: as §1
[26] = system: Candida albicans; assay: Antifungal activity against Candida albicans ATCC SC5314 assessed as induction of cell fracture at 10 nM/mL by polarizing microscopy; assay type: functional, organism-based; conditions: dose 10.0 nmol/ml; summary of the method: as §6
[27] = Stability in human plasma assessed as compound remaining incubated for 60 mins; assay type: ADME, cell-free; conditions: read-out: Stabilty; summary of the method: as §5
[28] = system: Candida albicans SC5314; assay: Inhibition of SE/CYP51 in Candida albicans ATCC SC5314 assessed as lanosterol level at 4 ug/ml incubated for 48 hrs by LC/MS analysis; design: scale not given: the % may be the effect or the level left; conditions: dose 4.0 µg/ml; summary of the method: as §1
[29] = system: Candida tropicalis; assay: Antifungal activity against Candida tropicalis ATCC 1369 assessed as inhibition of microbial growth by NCCLS protocol based method; assay type: functional; summary of the method: as §3
[30] = system: Candida albicans SC5314; assay: Inhibition of SE/CYP51 in Candida albicans ATCC SC5314 assessed as squalene level at 0.125 ug/ml incubated for 48 hrs by LC/MS analysis; design: scale not given: the % may be the effect or the level left; conditions: dose 0.125 µg/ml; summary of the method: as §4

Compound	Activity [1]	Activity [2]	Activity [3]	Activity [4]	Activity [5]	MIC50 [6]	Activity [7]	MIC50 [8]	Activity [9]	remaining at 2 h [10]	Activity [11]	Activity [12]	Activity [13]	MIC50 [14]	Activity [15]	Activity [16]	Activity [17]	Activity [18]	MIC50 [19]	MIC50 [20]	also measured
O=C(NC(Cn1ccnc1)C(=O)NCc1ccncc1)c1ccc2ccccc2c1 (stereo not given)	7.3 mmol/L	4.8%	Non-Toxic	Non-Toxic	102 IU/L	0.125 µg/mL	13.2%	4 µg/mL	3.8%	91.6%	108.6 IU/L	68.4%	Active	8 µg/mL	Non-Toxic	20.5%	6.1%	49.3%	0.25 µg/mL	4 µg/mL	Activity [21]: Active; Activity [22]: 7.53 um; Activity [23]: 5%; Activity [24]: 35.6%; Activity [25]: 37.9%; Activity [26]: Active; remaining at 1 h [27]: 94.5%; Activity [28]: 10.9%; MIC50 [29]: 0.25 µg/mL; Activity [30]: 9.2%
CC(NC(=O)c1cccc2ccccc12)C(=O)NC(Cn1ccnc1)C(=O)c1ccccc1 (stereo not given)	6.4 mmol/L	5.8%	Non-Toxic	Non-Toxic	106 IU/L	0.25 µg/mL	10.8%	4 µg/mL	2.8%	92.1%	112.3 IU/L	66.4%	Active	4 µg/mL	Non-Toxic	27.9%	6.2%	42.6%	0.125 µg/mL	4 µg/mL	Activity [21]: Active; Activity [22]: 7.51 um; Activity [23]: 5.4%; Activity [24]: 29.9%; Activity [25]: 34%; Activity [26]: Active; remaining at 1 h [27]: 96.3%; Activity [28]: 12.5%; MIC50 [29]: 0.125 µg/mL; Activity [30]: 7.9%
